Rows were chosen to be rich in hits. Some 5.9% of all compounds tested hit in one or more screens of this group.
IDH1 mut inh: inhibitors of IDH1 R132H reductase, primary screen, biochemical, plate reader, single point; diaphorase/resazurin fluorescence, 60 min; actives 0.18% (n = 70,000); inhibition, % at 10 µM; AID 624101, 2012; in the data active = inhibition above about 34%; inconclusive = no clear call, values can overlap the other calls; inactive = below about 11%;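 also: 0% = DMSO and 100% = no enzyme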
T cruzi growth: T. cruzi intracellular proliferation inhibitors, primary screen, cell-based, beta-gal Tulahuen parasites, NIH3T3 host, luminescence. inhibition, % at 8.34 µM. actives 5.9% (n = 77,000). T. cruzi beta-gal in NIH3T3, GalScreen luminescence, 90 h;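 active = mean inhibition above about 93%, with at least 55% of replicates each passing it, limit read from the data, passing the limit was not always enough; inconclusive = only one of those two conditions holds; inactive = neither condition holds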
Pf Dd2 inh: P. falciparum Dd2 growth inhibitors, primary screen, SYBR Green fluorescence, single dose replicates. 72 h; active compounds read low. activity change, % at 10 µM. actives 2.3% (n = 94,000). AID 1159554, 2015; in the data active = activity change below about -80%; inconclusive = no clear call, values can overlap the other calls
KDM4C inh: inhibitors of GASC-1 (KDM4C) histone demethylase, primary screen, biochemical, single concentration HTS; actives 0.15% (n = 96,000); GST-KDM4C 2-372, H3K9me3 peptide, LANCE TR-FRET; inhibition, % at 12.5 µM;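 active = mean replicate inhibition above about 25%, with at least 55% of replicates also reaching it, limit read from the data, passing the limit was not always enough; inconclusive = only one of those two conditions met; inactive = neither condition met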
Target sequence (Q9H3R0 2-372 limits assumed): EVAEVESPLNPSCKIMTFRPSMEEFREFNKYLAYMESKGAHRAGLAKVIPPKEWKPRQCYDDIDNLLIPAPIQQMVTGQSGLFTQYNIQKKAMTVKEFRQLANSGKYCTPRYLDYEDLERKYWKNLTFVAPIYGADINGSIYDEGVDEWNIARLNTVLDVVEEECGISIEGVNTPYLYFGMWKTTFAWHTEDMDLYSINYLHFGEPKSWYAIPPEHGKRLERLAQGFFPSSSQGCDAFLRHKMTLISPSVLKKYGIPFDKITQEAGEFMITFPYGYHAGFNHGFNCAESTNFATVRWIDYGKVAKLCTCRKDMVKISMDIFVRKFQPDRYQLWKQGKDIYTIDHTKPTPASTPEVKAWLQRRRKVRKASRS
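Material: N-terminal GST-fused human GASC-1 (KDM4C) fragment, residues 2-372. Input: 10 nM enzyme. Incubation: enzyme reaction 30 min, then detection 60 min, both room temperature. Doses: one test concentration per compound. Read-out basis: inhibition from TR-FRET ratio decrease. Detection: LANCE TR-FRET, excitation 340 nm, emissions 618 and 671 nm.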
* = called active by the depositor.

Screening O=C(c1cccnc1)N1CCCCN2[C@H](C1)[C@@H](c1ccc(C#Cc3cccnc3)cc1)[C@@H]2CO returned T cruzi growth 82.7, Pf Dd2 inh 1.9 and KDM4C inh -1.1.
`O=C1c2c(O)cc(O)c([C@@H]3C(=O)c4c(O)cc(O)cc4O[C@H]3c3ccc(O)cc3)c2O[C@@H](c2ccc(O)cc2)[C@@H]1O` gave IDH1 mut inh 3.4.
`CC(NS(=O)(=O)c1ccccc1)C(=O)Nc1ccccc1F` (stereo not given) gave IDH1 mut inh 0.2.
`C[C@@H]1CN([C@@H](C)CO)C(=O)c2cc(NS(=O)(=O)c3cccs3)ccc2O[C@@H](C)CCCCO[C@H]1CN(C)C(=O)Nc1ccc(F)cc1` gave IDH1 mut inh 3.0, T cruzi growth 67.9, Pf Dd2 inh -80.8* and KDM4C inh -0.9.
Cc1sc2nc(SCc3nc4ccccc4[nH]3)n(-c3ccccc3)c(=O)c2c1C was read as IDH1 mut inh 0.0.
Screening COc1ccc(-c2ccccc2[C@H]2[C@@H](CO)N(C(=O)C3CCOCC3)[C@H]2C#N)cc1 returned Pf Dd2 inh -86.8* and KDM4C inh -0.8.
Screening C[C@H]1CN([C@@H](C)CO)C(=O)c2cccc(NC(=O)CCCCCC(=O)Nc3ccccc3N)c2O[C@@H]1CN(C)Cc1ccc(-c2ccccc2)cc1 returned IDH1 mut inh 3.2, Pf Dd2 inh -92.7* and KDM4C inh 12.8.
Screening COc1ccc(CN(C)C[C@@H]2OCCCC[C@H](C)Oc3ccc(NC(=O)Nc4ccc5c(c4)OCO5)cc3C(=O)N([C@H](C)CO)C[C@H]2C)cc1 returned IDH1 mut inh 1.2, T cruzi growth 52.3, Pf Dd2 inh -51.5 and KDM4C inh -0.5.
COc1ccc(S(=O)(=O)N2CCC3(CC2)CN(Cc2ccncc2)[C@@H](CO)c2[nH]c4cc(OC)ccc4c23)cc1 was read as Pf Dd2 inh -87.2* and KDM4C inh 0.6.
For C[C@@H]1CN([C@H](C)CO)C(=O)c2cccc(NC(=O)C3CCCCC3)c2O[C@@H]1CN(C)Cc1ccc(C(=O)Nc2ccccc2N)cc1 the results were IDH1 mut inh -0.7, T cruzi growth 69.8, Pf Dd2 inh -84.0* and KDM4C inh -1.9.
`COc1ccc(NC(=O)N(C)C[C@H]2OCCCC[C@@H](C)Oc3ccc(NC(=O)Nc4ccc(C(F)(F)F)cc4)cc3C(=O)N([C@@H](C)CO)C[C@@H]2C)cc1` gave T cruzi growth 83.1, Pf Dd2 inh -83.7* and KDM4C inh 4.5.
Screening CN(C)CC(=O)N1CC[C@@H]2[C@H](CO)Nc3ccc(-c4ccc(C(=O)N(C)C)cc4)cc3[C@@H]21 returned T cruzi growth 60.4, Pf Dd2 inh 7.0 and KDM4C inh 0.1.
`CO[C@H]1CN(C)C(=O)c2ccc(NC(=O)CC(F)(F)F)cc2OC[C@@H](C)N(CC2CC2)C[C@H]1C` gave Pf Dd2 inh -85.7* and KDM4C inh 1.5.
`CCn1c(SCC(=O)Nc2cccc(Br)c2)nnc1-c1ccco1` gave IDH1 mut inh -0.1.
Screening CC(Oc1ccc(Br)cc1)c1nc(-c2ccccn2)no1 (stereo not given) returned IDH1 mut inh -0.1.
Screening C[C@@H]1CCCCO[C@H](CN(C)C)[C@H](C)CN([C@H](C)CO)C(=O)c2cc(NC(=O)Nc3cccc4ccccc34)ccc2O1 returned IDH1 mut inh -13.8, T cruzi growth 78.5, Pf Dd2 inh -85.8* and KDM4C inh -0.5.
For CCCC#Cc1ccc(CC[C@H]2O[C@H]3CC[C@H](CO)O[C@H]3C[C@@H]2n2cc(C(C)(C)O)nn2)cc1 the results were Pf Dd2 inh -85.0*.
Screening N#C[C@H]1[C@H](c2ccc(C#Cc3ccccc3F)cc2)[C@H](CO)N1C(=O)c1cccnc1 returned T cruzi growth 90.9, Pf Dd2 inh -87.2* and KDM4C inh -2.4.
N#Cc1cccc(-c2ccc3c(c2)[C@H]2[C@H](CCN2Cc2ccncc2)[C@@H](CO)N3)c1 was read as Pf Dd2 inh -88.6* and KDM4C inh 6.0.
For CCOc1cc(S(=O)(=O)NCc2ccco2)ccc1Cl the results were IDH1 mut inh -0.2.
Screening COc1ccc2c3c([nH]c2c1)[C@H](CO)N(S(C)(=O)=O)CC31CCN(C(=O)Nc2ccccc2)CC1 returned Pf Dd2 inh -82.8*.
Screening C[C@H]1CN([C@@H](C)CO)C(=O)c2c(c3ccccc3n2C)-c2ccccc2CO[C@H]1CN(C)C(=O)c1cc(Cl)cc(Cl)c1 returned Pf Dd2 inh -87.9* and KDM4C inh -1.5.
`CS(=O)(=O)N(CC(=O)Nc1ccc(F)cc1)c1ccccc1` gave IDH1 mut inh 0.0.
Screening O=C(Nc1ccc(S(=O)(=O)Nc2ncccn2)cc1)c1c(Cl)cccc1Cl returned IDH1 mut inh -0.2.
Screening O=S(=O)(Nc1nccs1)c1ccc(NS(=O)(=O)c2cc(Cl)ccc2Cl)cc1 returned IDH1 mut inh 38.8*.
Screening COc1cccc(-c2ccc3c(c2)O[C@@H](CN(C)Cc2ccncc2)[C@@H](C)CN([C@H](C)CO)S3(=O)=O)c1 returned IDH1 mut inh 4.5, Pf Dd2 inh -1.1 and KDM4C inh 41.8*.
`Cc1ccc(S(=O)(=O)N(C)C[C@@H]2Oc3ccc(NC(=O)CCCCCC(=O)Nc4ccccc4N)cc3CC(=O)N([C@H](C)CO)C[C@@H]2C)cc1` gave IDH1 mut inh 0.2, T cruzi growth 49.3, Pf Dd2 inh -87.2* and KDM4C inh -0.8.
Screening CCn1c2ccccc2c2cc(NC(=O)CN3C(=O)c4ccccc4C3=O)ccc21 returned IDH1 mut inh -0.2.
For COc1cccc(Nc2nc(C3(C)CC4(CC(C)OC4=O)C(=O)O3)cs2)c1 (stereo not given) the results were IDH1 mut inh 0.0.
Screening OC[C@@H]1[C@@H](c2ccccc2)C2(CN(Cc3ccc4c(c3)OCO4)C2)N1Cc1ccccc1 returned Pf Dd2 inh -92.9* and KDM4C inh 13.4.
`Cc1ccc(S(=O)(=O)N(C)C[C@@H]2OCCCC[C@H](C)Oc3ccc(NC(=O)c4ccccc4)cc3C(=O)N([C@@H](C)CO)C[C@H]2C)cc1` gave T cruzi growth 81.9, Pf Dd2 inh -83.6* and KDM4C inh -4.0.
`C[C@@H]1CCCCO[C@@H](CN(C)C(=O)Nc2ccc(C(F)(F)F)cc2)[C@@H](C)CN([C@H](C)CO)C(=O)c2cc(NS(=O)(=O)c3ccc(Cl)cc3)ccc2O1` gave T cruzi growth 87.6 and Pf Dd2 inh -19.1.
Screening O=C(CC1(O)C(=O)N(Cc2ccc(Cl)cc2)c2ccc(Cl)cc21)c1ccccn1 (stereo not given) returned IDH1 mut inh 5.8.
